Source: ChEMBL document CHEMBL3102784, “Salicylanilide diethyl phosphates: synthesis, antimicrobial activity and cytotoxicity” (Bioorg Med Chem, 2014)
Converted amounts (≈) assume the structure as drawn. The source made the active and inactive calls. The calls are words filed in the database; no cut-off is given here.

What was measured:
[1] = tested on: Candida tropicalis; assay: Antifungal activity against Candida tropicalis 156 at 500 micromol/L after 24 to 48 hrs by broth microdilution method; format: functional, organism-based
Summary of the method: (§1)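 Broth microdilution in RPMI 1640 with glutamine, fluconazole as reference. For yeasts, MIC is ≥80% growth reduction (IC80) versus control. For filamentous fungi, the value is expressed as IC50. Readings at 24 and 48 h.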

[2] = tested on: Mycobacterium avium; assay: Antimycobacterial activity against isoniazid, rifampicin, ethambutol and ofloxacin-resistant Mycobacterium avium My 330/88 after 21 days; format: functional; conditions: My 330/88, 504 h
Summary of the method: (§2)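 Micromethod MIC in Šula's semisynthetic medium at 37 °C. Compounds added in DMSO at 1000 down to 0.032 µmol/L. Isoniazid standard in sterile water at 0.5–250 µmol/L. Inocula: H37Rv 10^3, M. avium 10^5, M. kansasii 10^4. Read at 14 and 21 d, plus 7 d for M. kansasii.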

[3] = tested on: Pichia kudriavzevii; assay: Antifungal activity against Candida krusei E28 after 24 hrs by broth microdilution method; format: functional; conditions: E28, 24 h; summary of the method: as §1
[4] = tested on: Pseudomonas aeruginosa; assay: Antibacterial activity against Pseudomonas aeruginosa CCM 1961 at 500 micromol/L after 24 to 48 hrs by broth microdilution method; format: functional, organism-based
Summary of the method: (§3)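 Broth microdilution in Mueller–Hinton broth, compounds dissolved in DMSO, tested over a dilution series from 500 downward. MIC taken as ≥95% growth reduction (IC95) versus drug-free control. Benzylpenicillin comparator. Readings at 24 and 48 h.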

[5] = tested on: Staphylococcus aureus; assay: Antibacterial activity against Staphylococcus aureus CCM 4516/08 after 48 hrs by broth microdilution method; format: functional; conditions: CCM 4516/08, 48 h; summary of the method: as §3
[6] = tested on: Staphylococcus aureus; assay: Antibacterial activity against Staphylococcus aureus CCM 4516/08 after 24 hrs by broth microdilution method; format: functional; conditions: CCM 4516/08, 24 h; summary of the method: as §3
[7] = tested on: Trichosporon asahii; assay: Antifungal activity against Trichosporon asahii 1188 after 48 hrs by broth microdilution method; format: functional; conditions: Trichosporon asahii, 1188, 48 h; summary of the method: as §1
[8] = tested on: Lichtheimia corymbifera; assay: Antifungal activity against Absidia corymbifera 272 after 24 hrs by broth microdilution method; format: functional; conditions: Lichtheimia corymbifera, 272, 24 h; summary of the method: as §1
[9] = tested on: Candida albicans; assay: Antifungal activity against Candida albicans ATCC 44859 after 48 hrs by broth microdilution method; format: functional; conditions: ATCC 44859, 48 h; summary of the method: as §1
[10] = tested on: Staphylococcus aureus; assay: Antibacterial activity against methicillin-resistant Staphylococcus aureus H 5996/08 after 48 hrs by broth microdilution method; format: functional; conditions: H 5996/08, 48 h; summary of the method: as §3
[11] = tested on: Mycobacterium kansasii; assay: Antimycobacterial activity against Mycobacterium kansasii My 235/80 after 21 days; format: functional; conditions: My 235/80, 504 h; summary of the method: as §2
[12] = tested on: Trichosporon asahii; assay: Antifungal activity against Trichosporon asahii 1188 after 24 hrs by broth microdilution method; format: functional; conditions: Trichosporon asahii, 1188, 24 h; summary of the method: as §1
[13] = tested on: Mycobacterium avium; assay: Antimycobacterial activity against isoniazid, rifampicin, ethambutol and ofloxacin-resistant Mycobacterium avium My 330/88 after 14 days; format: functional; conditions: My 330/88, 336 h; summary of the method: as §2
[14] = tested on: Nakaseomyces glabratus; assay: Antifungal activity against Candida glabrata 20/I at 500 micromol/L after 24 to 48 hrs by broth microdilution method; format: functional, organism-based; summary of the method: as §1
[15] = tested on: Mycobacterium tuberculosis; assay: Antimycobacterial activity against Mycobacterium tuberculosis H37Rv My 331/88 after 14 days; format: functional; conditions: H37Rv My 331/88, 336 h; summary of the method: as §2
[16] = tested on: HepG2; assay: Cytotoxicity against human HepG2 cells after 24 hrs by CellTiter assay; format: cell-based; conditions: HepG2, 24 h
Summary of the method: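 HepG2 cells (passage 27–33) in MEM with 10% FBS, L-glutamine and NEAA, seeded at 1×10^4 per well. Treated next day with compounds at 0.1–100 µM (or 0.1–25 µmol/L), triplicates, <1% DMSO, for 24 h at 37 °C, 5% CO2. MTS reagent added for 2 h, absorbance read at 490 nm. IC50 taken against untreated (100%) and 10% DMSO (0%) controls.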

[17] = tested on: Enterococcus sp.; assay: Antibacterial activity against Enterococcus sp. J 14365/08 at 500 micromol/L after 24 to 48 hrs by broth microdilution method; format: functional, organism-based; summary of the method: as §3
[18] = tested on: Aspergillus fumigatus; assay: Antifungal activity against Aspergillus fumigatus 231 after 24 hrs by broth microdilution method; format: functional; conditions: Aspergillus fumigatus, 231, 24 h; summary of the method: as §1
[19] = tested on: Mycobacterium kansasii; assay: Antimycobacterial activity against Mycobacterium kansasii My 235/80 after 14 days; format: functional; conditions: My 235/80, 336 h; summary of the method: as §2
[20] = tested on: Lichtheimia corymbifera; assay: Antifungal activity against Absidia corymbifera 272 after 48 hrs by broth microdilution method; format: functional; conditions: Lichtheimia corymbifera, 272, 48 h; summary of the method: as §1
[21] = tested on: Staphylococcus epidermidis; assay: Antibacterial activity against Staphylococcus epidermidis H 6966/08 after 24 hrs by broth microdilution method; format: functional; conditions: H 6966/08, 24 h; summary of the method: as §3
[22] = tested on: Staphylococcus aureus; assay: Antibacterial activity against methicillin-resistant Staphylococcus aureus H 5996/08 after 24 hrs by broth microdilution method; format: functional; conditions: H 5996/08, 24 h; summary of the method: as §3
[23] = tested on: Trichophyton mentagrophytes; assay: Antifungal activity against Trichophyton mentagrophytes 445 after 120 hrs by broth microdilution method; format: functional; conditions: Trichophyton mentagrophytes, 445, 120 h
Summary of the method: (§4)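 Filamentous dermatophyte tested by broth microdilution in RPMI 1640 with glutamine, fluconazole as reference. Value expressed as IC50 relative to growth control. Read at 72 and 120 h.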

[24] = tested on: Escherichia coli; assay: Antibacterial activity against Escherichia coli CCM 4517 at 500 micromol/L after 24 to 48 hrs by broth microdilution method; format: functional, organism-based; summary of the method: as §3
[25] = tested on: Mycobacterium kansasii; assay: Antimycobacterial activity against Mycobacterium kansasii 6509/96 after 14 days; format: functional; conditions: 6509/96, 336 h; summary of the method: as §2
[26] = tested on: Aspergillus fumigatus; assay: Antifungal activity against Aspergillus fumigatus 231 after 48 hrs by broth microdilution method; format: functional; conditions: Aspergillus fumigatus, 231, 48 h; summary of the method: as §1
[27] = tested on: Pichia kudriavzevii; assay: Antifungal activity against Candida krusei E28 after 48 hrs by broth microdilution method; format: functional; conditions: E28, 48 h; summary of the method: as §1
[28] = tested on: Mycobacterium kansasii; assay: Antimycobacterial activity against Mycobacterium kansasii 6509/96 after 7 days; format: functional; conditions: 6509/96, 168 h; summary of the method: as §2
[29] = tested on: Trichophyton mentagrophytes; assay: Antifungal activity against Trichophyton mentagrophytes 445 after 72 hrs by broth microdilution method; format: functional; conditions: Trichophyton mentagrophytes, 445, 72 h; summary of the method: as §4
[30] = tested on: Staphylococcus epidermidis; assay: Antibacterial activity against Staphylococcus epidermidis H 6966/08 after 48 hrs by broth microdilution method; format: functional; conditions: H 6966/08, 48 h; summary of the method: as §3
[31] = tested on: Candida albicans; assay: Antifungal activity against Candida albicans ATCC 44859 after 24 hrs by broth microdilution method; format: functional; conditions: ATCC 44859, 24 h; summary of the method: as §1
[32] = tested on: Mycobacterium tuberculosis; assay: Antimycobacterial activity against Mycobacterium tuberculosis H37Rv My 331/88 after 21 days; format: functional; conditions: H37Rv My 331/88, 504 h; summary of the method: as §2
[33] = tested on: Mycobacterium kansasii; assay: Antimycobacterial activity against Mycobacterium kansasii 6509/96 after 21 days; format: functional; conditions: 6509/96, 504 h; summary of the method: as §2
[34] = tested on: Klebsiella pneumoniae; assay: Antibacterial activity against ESBL-positive Klebsiella pneumoniae J 14368/08 at 500 micromol/L after 24 to 48 hrs by broth microdilution method; format: functional, organism-based; summary of the method: as §3
[35] = tested on: Klebsiella pneumoniae; assay: Antibacterial activity against Klebsiella pneumoniae D 11750/08 at 500 micromol/L after 24 to 48 hrs by broth microdilution method; format: functional, organism-based; summary of the method: as §3
[36] = tested on: Mycobacterium kansasii; assay: Antimycobacterial activity against Mycobacterium kansasii My 235/80 after 7 days; format: functional; conditions: My 235/80, 168 h; summary of the method: as §2

With `CCOP(=O)(OCC)Oc1cc(Cl)ccc1C(=O)Nc1cccc(Cl)c1` the Activity [1] was “inactive”, the MIC [2] was 16 µM (≈ 6.69 µg/mL) and the MIC80 [3] was greater than 500 µM. For the same compound, the Activity [4] was “inactive”, the MIC95 [5] was 500 µM (≈ 209 µg/mL) and the MIC95 [6] was 500 µM (≈ 209 µg/mL). The MIC80 [7] was greater than 500 µM, the MIC50 [8] was greater than 500 µM and the MIC80 [9] was greater than 500 µM. The MIC95 [10] was 500 µM (≈ 209 µg/mL), the MIC [11] was 8 µM (≈ 3.35 µg/mL) and the MIC80 [12] was greater than 500 µM. For the same compound, the MIC [13] was 16 µM (≈ 6.69 µg/mL), the Activity [14] was “inactive” and the MIC [15] was 4 µM (≈ 1.67 µg/mL). For the same compound, the IC50 [16] was 9.57 µM, the Activity [17] was “inactive” and the MIC50 [18] was greater than 500 µM. It also gave an MIC [19] of 8 µM (≈ 3.35 µg/mL), an MIC50 [20] greater than 500 µM and an MIC95 [21] of 250 µM (≈ 105 µg/mL). The MIC95 [22] was 500 µM (≈ 209 µg/mL), the MIC50 [23] was greater than 500 µM and the Activity [24] was “inactive”. For the same compound, the MIC [25] was 8 µM (≈ 3.35 µg/mL), the MIC50 [26] was greater than 500 µM and the MIC80 [27] was greater than 500 µM. It also gave an MIC [28] of 8 µM (≈ 3.35 µg/mL), an MIC50 [29] greater than 500 µM and an MIC95 [30] of 500 µM (≈ 209 µg/mL). The MIC80 [31] was greater than 500 µM, the MIC [32] was 8 µM (≈ 3.35 µg/mL) and the MIC [33] was 8 µM (≈ 3.35 µg/mL). For the same compound, the Activity [34] was “inactive”, the Activity [35] was “inactive” and the MIC [36] was 4 µM (≈ 1.67 µg/mL).
With `CCOP(=O)(OCC)Oc1ccc(Cl)cc1C(=O)Nc1ccc(F)cc1` the Activity [1] was “inactive”, the MIC [2] was 62.5 µM (≈ 25.1 µg/mL) and the MIC80 [3] was greater than 500 µM. For the same compound, the Activity [4] was “inactive”, the MIC95 [5] was 500 µM (≈ 201 µg/mL) and the MIC95 [6] was 250 µM (≈ 100 µg/mL). The MIC80 [7] was greater than 500 µM, the MIC50 [8] was greater than 500 µM and the MIC80 [9] was greater than 500 µM. It also gave an MIC95 [10] greater than 500 µM, an MIC [11] of 32 µM (≈ 12.9 µg/mL) and an MIC80 [12] greater than 500 µM. The MIC [13] was 62.5 µM (≈ 25.1 µg/mL), the Activity [14] was “inactive” and the MIC [15] was 8 µM (≈ 3.21 µg/mL). For the same compound, the IC50 [16] was 31.4 µM, the Activity [17] was “inactive” and the MIC50 [18] was greater than 500 µM. The MIC [19] was 32 µM (≈ 12.9 µg/mL), the MIC50 [20] was greater than 500 µM and the MIC95 [21] was greater than 500 µM. For the same compound, the MIC95 [22] was greater than 500 µM, the MIC50 [23] was greater than 500 µM and the Activity [24] was “inactive”. For the same compound, the MIC [25] was 32 µM (≈ 12.9 µg/mL), the MIC50 [26] was greater than 500 µM and the MIC80 [27] was greater than 500 µM. The MIC [28] was 16 µM (≈ 6.43 µg/mL), the MIC50 [29] was greater than 500 µM and the MIC95 [30] was greater than 500 µM. The MIC80 [31] was greater than 500 µM, the MIC [32] was 16 µM (≈ 6.43 µg/mL) and the MIC [33] was 32 µM (≈ 12.9 µg/mL). The Activity [34] was “inactive”, the Activity [35] was “inactive” and the MIC [36] was 32 µM (≈ 12.9 µg/mL).
